Data taken from ChEMBL document CHEMBL2016503, “Design and synthesis of 4-O-methylhonokiol analogs as inhibitors of cyclooxygenase-2 (COX-2) and PGF₁ production” (Bioorg Med Chem, 2012).

Tests used:
[1] = molecular target: T1, Prostaglandin G/H synthase 2 (Homo sapiens) (UniProt P35354); conditions: at 100 nM;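 note: recombinant enzyme with arachidonic acid substrate, compound preincubated 10 min before substrate, product read by EIA after 2 min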
T1 sequence (whole entry): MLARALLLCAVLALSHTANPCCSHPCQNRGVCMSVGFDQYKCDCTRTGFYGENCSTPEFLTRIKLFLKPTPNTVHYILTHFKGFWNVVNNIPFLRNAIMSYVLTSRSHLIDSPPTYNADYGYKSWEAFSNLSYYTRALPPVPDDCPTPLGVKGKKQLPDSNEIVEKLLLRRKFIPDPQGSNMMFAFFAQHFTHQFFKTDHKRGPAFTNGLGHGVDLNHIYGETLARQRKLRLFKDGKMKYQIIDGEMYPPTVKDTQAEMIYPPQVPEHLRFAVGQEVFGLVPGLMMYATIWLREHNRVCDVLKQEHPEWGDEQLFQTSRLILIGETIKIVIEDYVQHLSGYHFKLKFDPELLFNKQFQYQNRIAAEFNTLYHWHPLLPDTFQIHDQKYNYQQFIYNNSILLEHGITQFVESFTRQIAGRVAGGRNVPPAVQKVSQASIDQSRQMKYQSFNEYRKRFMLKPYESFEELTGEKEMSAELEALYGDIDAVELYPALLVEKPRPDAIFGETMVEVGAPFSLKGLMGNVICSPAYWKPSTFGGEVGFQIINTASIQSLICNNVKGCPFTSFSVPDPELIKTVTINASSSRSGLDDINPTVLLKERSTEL

RAW264.7 [2] = assay: Cytotoxicity against mouse RAW264.7 cells assessed as cell viability by propidium iodide staining based FACS-flow cytometry
How it was run: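 RAW264.7 macrophages were grown in DMEM with heat-inactivated 10% FBS, penicillin and streptomycin at 37 °C under 5% CO₂. Viability was assessed by propidium iodide nuclear staining at 1 µg/ml, followed by flow cytometry. PI-stained cells were counted as dead.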

RAW264.7 [3] = assay: Inhibition of LPS-induced NO production in mouse RAW264.7 cells after 24 hrs by Griess assay; type: functional, cell-based; conditions: RAW264.7, 24 h
How it was run: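 RAW264.7 macrophages were grown in DMEM with heat-inactivated 10% FBS, penicillin and streptomycin at 37 °C under 5% CO₂. Cells were stimulated with LPS for 24 h with or without compound. Culture medium was mixed with an equal volume of 0.05% sulfanilamide and 0.05% N-(1-naphthyl)ethylenediamine, and absorbance was read at 540 nm. Nitrite was quantified against a sodium nitrite standard curve.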

| SMILES | inhibition [1] [%] | IC50 (RAW264.7 [3]) [µM] | IC50 (RAW264.7 [2]) [µM] |
| --- | --- | --- | --- |
| C=CCc1ccc(OC(=O)NCc2ccccc2)c(-c2ccc(OC)c(CC=C)c2)c1 | 65 | > 100 | > 100 |
| C=CCn1cc(-c2cc(CCC)ccc2O)nn1 | 22 | > 50 | > 50 |
| C=CCc1cc(Br)c(O)c(-c2ccc(OC)c(CC=C)c2)c1 | 52 | 28 | 33 |
| C=CCc1ccc(O)c(-c2cc(CO)on2)c1 | 38 | 36 | > 50 |
| C=CCc1ccc(OC(=O)N(C)Cc2ccccc2)c(-c2ccc(OC)c(CC=C)c2)c1 | 63 | 33 | 44 |
| C=CCc1ccc(O)c(-c2cc(CCC)on2)c1 | 39 | 61 | 81 |
| C=CCc1ccc(OCC=C(C)C)c(-c2ccc(OC)c(CC=C)c2)c1 | 44 | > 100 | > 100 |
| C=CCc1cc(Cl)c(O)c(-c2ccc(OC)c(CC=C)c2)c1 | – | 40 | 81 |
| CCCc1cc(-c2cc(Br)ccc2O)no1 | 35 | 63 | 63 |
| Cc1ccc(-c2cc(C(F)(F)F)nn2-c2ccc(S(N)(=O)=O)cc2)cc1 [CELECOXIB] | – | 12.1 | 11.1 |
| CCCc1ccc(O)c(-c2ccc(OC)c(CCC)c2)c1 | 46 | 11 | 13 |
| C=CCNC(=O)Oc1ccc(CC=C)cc1-c1ccc(OC)c(CC=C)c1 | 48 | > 100 | > 100 |
| CCCc1ccc(O)c(-c2cn(CC3CCC3)nn2)c1 | 33 | 33 | > 50 |

Now from value to compound, other results behind:

| inhibition [1] [%] | IC50 (RAW264.7 [3]) [µM] | SMILES | IC50 (RAW264.7 [2]) [µM] |
| --- | --- | --- | --- |
| 58 | 24 | COc1ccc(-c2cc(CC3CO3)ccc2O)cc1CC1CO1 (configuration not stated) | 64 |
| 23 | 78 | C=CCc1ccc(OC(C)C)c(-c2ccc(OC)c(CC=C)c2)c1 | > 100 |
| 39 | 24 | C=CCc1ccc(OC(C)=O)c(-c2ccc(OC)c(CC=C)c2)c1 | 29 |
| 41 | 13 | COc1ccc(-c2cc(CC=C(C)C)ccc2O)cc1CC=C(C)C | 15 |
| – | 41 | C=CCc1ccc(O)c(-c2ccc(OC)c(CCCO)c2)c1 | 53 |
| 57 | 18 | C=CCc1ccc(O)c(-c2ccc(OC)c(CC=C)c2)c1 [METHYLHONOKIOL] | 27 |
| 46 | 40 | C=CCc1ccc(OC)c(-c2ccc(OC)c(CC=C)c2)c1 | > 100 |
